Compound activity (PubChem)
T cruzi repl – inhibitors of intracellular T. cruzi growth, primary screen, luminescence, NIH3T3 host cells; T. cruzi beta-gal in NIH3T3, 90 h; inhibition, % (no concentration beside the values); hit rate 1.4% among 300,000; AID 1885, 2009;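 active means mean inhibition across valid replicates above about 55%, limit read from the data; inconclusive means mean below that limit but half or more replicates reach it; inactive means mean below it, under half of replicates reach it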;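 further: signal also drops with host cell toxicity which is not excluded here; higher percent means less beta-gal luminescence so fewer parasites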
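assay system = mouse NIH/3T3 fibroblasts infected with β-gal-expressing T. cruzi Tulahuen C4 | input = 5,000 NIH/3T3 host cells per well | buffer or medium = DMEM plus 2% FBS | timing = 3 h host attachment, then at least 90 h co-culture | measured by = GalScreen luminescence, 60 min | evaluation = luminescence reflecting intracellular parasite burden, expressed as percent inhibition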
Mdm2 MdmX PPI – inhibitors of human Mdm2-MdmX association, primary screen, cell-based, luminescence, split luciferase, SaOS-2, uHTS; Protein Mdm4 (Homo sapiens) + E3 ubiquitin-protein ligase Mdm2 (Homo sapiens), …; SaOS-2 split-luciferase Mdm2/MdmX complementation; inhibition, % at 8 µM; hit rate 3% among 330,000;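 active means inhibition of at least 50% at 8 µM in the primary screen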
Target sequence (O15151 whole entry, looked up): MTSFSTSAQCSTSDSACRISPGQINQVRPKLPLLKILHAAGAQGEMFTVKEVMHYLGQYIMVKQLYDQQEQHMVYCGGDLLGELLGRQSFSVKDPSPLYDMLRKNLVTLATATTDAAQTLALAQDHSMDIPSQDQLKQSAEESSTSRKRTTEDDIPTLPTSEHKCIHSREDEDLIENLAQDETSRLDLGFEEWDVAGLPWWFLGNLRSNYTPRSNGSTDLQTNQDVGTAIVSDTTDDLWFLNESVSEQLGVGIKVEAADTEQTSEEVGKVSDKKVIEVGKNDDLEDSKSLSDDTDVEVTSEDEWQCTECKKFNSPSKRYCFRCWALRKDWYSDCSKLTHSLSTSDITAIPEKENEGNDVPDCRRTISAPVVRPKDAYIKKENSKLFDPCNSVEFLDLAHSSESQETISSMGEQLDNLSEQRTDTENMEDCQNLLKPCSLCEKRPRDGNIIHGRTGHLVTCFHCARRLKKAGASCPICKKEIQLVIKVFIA
Target sequence (Q00987 whole entry, looked up): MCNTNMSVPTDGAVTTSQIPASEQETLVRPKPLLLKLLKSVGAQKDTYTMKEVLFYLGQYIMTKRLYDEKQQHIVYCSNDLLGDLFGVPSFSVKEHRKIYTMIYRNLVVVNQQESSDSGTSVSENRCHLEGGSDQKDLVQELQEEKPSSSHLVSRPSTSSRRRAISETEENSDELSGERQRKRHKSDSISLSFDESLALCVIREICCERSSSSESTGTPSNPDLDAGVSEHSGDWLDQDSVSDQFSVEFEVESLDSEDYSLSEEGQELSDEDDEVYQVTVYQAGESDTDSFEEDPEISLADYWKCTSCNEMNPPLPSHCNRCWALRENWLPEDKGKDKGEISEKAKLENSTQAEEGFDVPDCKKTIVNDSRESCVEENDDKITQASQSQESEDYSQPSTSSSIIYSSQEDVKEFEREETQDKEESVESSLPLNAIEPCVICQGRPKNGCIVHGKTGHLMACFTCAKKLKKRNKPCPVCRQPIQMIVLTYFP
CSC inhib – cancer stem cell viability inhibitors, primary screen, luminescence | cancer stem cell-like cells viability | inhibition, % at 7.5 µM | hit rate 1.1% among 300,000; in the data active means inhibition above about 75%; inconclusive means no clear call, values can overlap the other calls; tested in HMLE shEcad cells
NLRP3 yeast inh – NALP3 inflammasome inhibitors in reconstituted yeast, primary screen, luminescence, uHTS; Yeast reconstituted NLRP3/ASC/caspase-1, beta-gal luminescence, 24 h; inhibition, % at 10 µM; hit rate 0.39% among 330,000;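 active means inhibition of 50% or more; inactive means inhibition below 50%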
Beta apoptosis – inhibitors of cytokine-induced beta cell apoptosis, primary screen, luminescence. protection from apoptosis, % (concentration not given with the values). hit rate 0.8% among 300,000. INS-1E cytokine-induced death, ATP luminescence, 48 h; percent of positive-control rescue, neutral wells zero. AID 435005, 2010;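 active means Every replicate reaches about 75%, or at least half do and their mean reaches it too, limit read from the data; inconclusive means At least half of replicates reach the limit but their mean does not; inactive means Under half of replicates reach the limit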;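 further: higher means more ATP so stronger rescue from cytokine killing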
Calb FLC – C. albicans growth inhibition with fluconazole, primary screen, CaCi-2 strain, Alamar Blue fluorescence; C. albicans CaCi-2 + fluconazole, 48 h; growth inhibition, % (concentration not given with the values); hit rate 0.57% among 300,000; AID 1979, 2009;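 active means growth inhibition above about 58% in most replicates, limit read from the data, passing the limit was not always enough; inconclusive means exactly half the replicates above a set limit; inactive means most replicates below a set limit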;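 further: all wells also contain fluconazole at 8 µg/ml as a sub-toxic cotreatment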
Of the large screens only hits and unclear results are named; the others gave an inactive call. A selection: hits, their analogues and other compounds. The true share with any hit is near 5.3%.

CCOCCCNC(=O)c1ccc(Cn2c(=S)[nH]c3c([nH]c4ccc(OC)cc43)c2=O)cc1	Calb FLC inconclusive
O=c1cc(CNc2cc(C(F)(F)F)cc(C(F)(F)F)c2)nc2sccn12	CSC inhib 81
O=C(Nc1ccccc1N1CCCCC1)c1ccc(Cl)c([N+](=O)[O-])c1	CSC inhib 80
COc1ccc(-c2nc(CSCC(=O)NCCCN3CCCC3=O)c(C)o2)cc1	none
O=C(Nc1nc2ccc(S(=O)(=O)N3CCCC3)cc2s1)c1ccccn1	T cruzi repl 64
CCC1(C)CC(=O)N(c2ccc(C(=O)O)c(O)c2)C1=O (configuration not stated)	none (no result: Calb FLC)
O=C(COc1ncnc2cc(Cl)ccc12)c1ccc2c(c1)OCCO2	none
CN(C)c1ccc(C2SCCN2C(=O)c2ccc([N+](=O)[O-])cc2)cc1 (configuration not stated)	T cruzi repl 57.9
CCc1cc(=S)n2c([nH]c3ccccc32)c1C#N	Calb FLC 97 (no result: CSC inhib)
COc1ccc(Cn2c(C)c(C)c(C#N)c2NC(=O)Nc2ccccc2)cc1	none
O=C(Nc1ccc(F)cc1)NC1CCN(Cc2ccccc2)CC1	T cruzi repl 60
Cc1ccc(S(=O)(=O)NNC(=O)c2cnn(-c3ccc(Cl)cc3)c2C(F)(F)F)cc1	none
CCOC(=O)C1=C(CS(=O)(=O)c2ccc(C)c(C)c2)NC(=O)NC1c1ccc(O)cc1 (configuration not stated)	none
COc1ccc(-n2nc3c(N4CCC(C(=O)NCc5ccco5)CC4)nnc(C)c3c2C)cc1	none
CC1CC(C)(C)Nc2ccc(N=O)cc21 (configuration not stated)	T cruzi repl 98 (no result: Mdm2 MdmX PPI, CSC inhib, NLRP3 yeast inh, Beta apoptosis)
COc1cccc(Nc2nc(-c3ccccc3)nc3ccccc23)c1	CSC inhib 92
O=C(N/N=C/c1ccc[nH]1)c1sc2ccccc2c1Cl	T cruzi repl 69, CSC inhib 93
CCCn1c(SC(C(=O)Nc2cc(C)ccc2OC)c2ccccc2)nc2ccccc2c1=O (configuration not stated)	none
CCOc1cc(N2CCOCC2)c(OCC)cc1NC(=O)c1ccc2ccccc2n1	T cruzi repl 58.2
O=C(CCSc1ccc(Cl)cc1)N1CCN(c2ccc(O)cc2)CC1	T cruzi repl 63, CSC inhib 106
O=C(/C=C/c1ccncc1)c1ccc2c(c1)OCCO2	Calb FLC 67
COc1ccc(Cl)cc1C(=O)O/N=C(\N)c1ccccn1	none
COC(=O)C(C(=O)OC)c1ccc(NC(=O)c2cccc(Cl)c2)cc1	none
CCO[C@H]1OC(C(=O)N2CCN(Cc3ccc4c(c3)OCO4)CC2)=C[C@@H](c2csc3ccccc23)[C@@H]1CCCO	Beta apoptosis 85
O=C(CSc1nc2ccccc2c(=O)n1CC1CCCO1)Nc1ccccc1Cl (configuration not stated)	none
